{"source": "ChEMBL document CHEMBL1158336", "about": "“Synthesis, antitubercular activity and docking study of novel cyclic azole substituted diphenyl ether derivatives” (2009)", "data": [{"tested_on": "Mycobacterium tuberculosis", "test": "Antimycobacterial activity against Mycobacterium tuberculosis H37Rv at 1 ug/ml after 6 weeks", "format": "functional", "summary_of_the_method": "(§1)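 Lowenstein–Jensen slope method. Compounds dissolved in DMSO, diluted in DMSO, and an aliquot mixed into L.J. medium at 0.8 mL per 7.2 mL. Slopes set and sterilised at 75–80 °C for 3 days. M. tuberculosis H37Rv suspended with glass beads in sterile water and inoculated by 3 mm nichrome loop. DMSO-only and compound-free media served as controls.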", "units": {"Activity": "%"}, "values": [{"smiles": "O=C(c1ccccc1)N1N=C(c2ccccn2)CC1c1ccc(Oc2ccccc2)cc1", "note": "(centres undefined)", "Activity": 100}, {"smiles": "COc1ccc(-c2coc(-c3cccc(Oc4ccccc4)c3)n2)cc1", "Activity": 100}, {"smiles": "Clc1ccc(-c2coc(-c3cccc(Oc4ccccc4)c3)n2)cc1", "Activity": 100}, {"smiles": "c1ccc(Oc2cccc(-c3nc(-c4ccccc4)co3)c2)cc1", "Activity": 100}, {"smiles": "S=c1[nH]nc(-c2ccc(Oc3ccccc3)cc2)o1", "Activity": 100}, {"smiles": "S=c1[nH]nc(-c2cccc(Oc3ccccc3)c2)o1", "Activity": 100}, {"smiles": "S=c1[nH]nc(-c2ccc(Oc3ccccc3)cc2)n1-c1ccccc1", "Activity": 100}, {"smiles": "S=c1[nH]nc(-c2cccc(Oc3ccccc3)c2)n1-c1ccccc1", "Activity": 100}, {"smiles": "S=c1[nH]nc(-c2ccccc2Oc2ccccc2)n1-c1ccccc1", "Activity": 100}, {"smiles": "S=c1[nH]nc(-c2ccccc2Oc2ccccc2)o1", "Activity": 100}, {"smiles": "Oc1cc(Cl)ccc1Oc1ccc(Cl)cc1Cl", "note": "[TRICLOSAN]", "Activity": 100}]}, {"tested_on": "Mycobacterium tuberculosis", "test": "Antimycobacterial activity against Mycobacterium tuberculosis H37Rv after 6 weeks", "format": "functional", "summary_of_the_method": "as §1", "units": {"MIC": "µg/mL"}, "values": [{"smiles": "NNC(=O)c1ccncc1", "note": "[ISONIAZID]", "MIC": 0.01}, {"smiles": "Oc1cc(Cl)ccc1Oc1ccc(Cl)cc1Cl", "note": "[TRICLOSAN]", "MIC": 5}, {"smiles": "CO[C@H]1/C=C/O[C@@]2(C)Oc3c(C)c(O)c4c(O)c(c(/C=N/N5CCN(C)CC5)c(O)c4c3C2=O)NC(=O)/C(C)=C\\C=C\\[C@H](C)[C@H](O)[C@@H](C)[C@@H](O)[C@@H](C)[C@H](OC(C)=O)[C@@H]1C", "note": "[RIFAMPIN]", "MIC": 0.06}]}]}
